Measurements taken from ChEMBL document CHEMBL1124947, “Cationic antiprotozoal drugs. Trypanocidal activity of 2-(4'-formylphenyl)imidazo[1,2-a]pyridinium guanylhydrazones and related derivatives of quaternary heteroaromatic compounds” (J Med Chem, 1990).

Key:
Assay type in all cases: functional
Mus musculus [1] = assay: Trypanocidal Activity at I.C.E. value 0.59 when administered subcutaneously.
Summary of the method: (§1)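 Mice, in groups of five per dose, were given a standard inoculum of blood-stage T. rhodesiense that is lethal to all untreated controls, then dosed subcutaneously. Usually 11 dose levels were used (2^n × 0.42 mg/kg).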

[2] = system: Trypanosoma brucei rhodesiense; assay: In Vitro measurement of inhibition of thymidine uptake in cell culture of Trypanosoma rhodesiense.; details: read-out: ID50 (the source's name)
Summary of the method: (§2)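 Parasites harvested from infected rats and incubated 3 h across a drug concentration series, usually 0.1–100 µg/mL. Incorporation of radiolabeled thymidine measured. ID50 is the concentration (µg/mL) producing 50% inhibition.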

[3] = system: Trypanosoma brucei rhodesiense; assay: In Vitro measurement of inhibition of leucine uptake in cell culture of Trypanosoma rhodesiense.; details: read-out: ID50 (the source's name)
Summary of the method: (§3)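 Trypanosomes harvested from infected rats, cultured 3 h with several concentrations of drug, usually 0.1–100 µg/mL. Radiolabeled L-leucine uptake measured. ID50 is the concentration in µg/mL giving 50% inhibition of incorporation.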

Mus musculus [4] = assay: Trypanocidal Activity at I.C.E. value 0.85 when administered subcutaneously.; summary of the method: as §1
Mus musculus [5] = assay: Trypanocidal Activity at I.C.E. value 0.29 when administered subcutaneously.
Summary of the method: (§4)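 Blood-stage T. rhodesiense infection came from a standard inoculum lethal to all untreated mice. Drug was given by subcutaneous injection to groups of five mice. Survival beyond 30 days counted as cure. […] Sub-curative doses scored 0, and data were normalized at each dose.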

Mus musculus [6] = assay: Trypanocidal Activity at I.C.E. value 0.10 when administered perorally.
Mus musculus [7] = assay: Trypanocidal Activity at I.C.E. value 0.31 when administered subcutaneously.; summary of the method: as §4
Mus musculus [8] = assay: Trypanocidal Activity at I.C.E. value 0.33 when administered subcutaneously.; summary of the method: as §4
Mus musculus [9] = assay: Trypanocidal Activity at I.C.E. value 0.43 when administered subcutaneously.; summary of the method: as §4
Mus musculus [10] = assay: Trypanocidal Activity at I.C.E. value 0.86 when administered subcutaneously.; summary of the method: as §1
Mus musculus [11] = assay: Trypanocidal Activity at I.C.E. value 0.63 when administered subcutaneously.; summary of the method: as §1
Mus musculus [12] = assay: Trypanocidal Activity was determined after subcutaneous administration; summary of the method: as §1
[13] = system: Trypanosoma brucei rhodesiense; assay: In Vitro measurement of inhibition of thymidine uptake in cell culture of Trypanosoma rhodesiense; details: read-out: ID50 (the source's name); summary of the method: as §2
[14] = system: Trypanosoma brucei rhodesiense; assay: In Vitro measurement of inhibition of leucine uptake in cell culture of Trypanosoma rhodesiense; details: read-out: ID50 (the source's name); summary of the method: as §3
Mus musculus [15] = assay: Trypanocidal Activity at I.C.E. value 0.19 when administered subcutaneously.
Mus musculus [16] = assay: Trypanocidal Activity at I.C.E. value 0.36 when administered subcutaneously.
Mus musculus [17] = assay: Trypanocidal Activity at I.C.E. value 0.45 when administered perorally.
Mus musculus [18] = assay: Trypanocidal Activity at I.C.E. value 0.27 when administered subcutaneously.; summary of the method: as §4
Mus musculus [19] = assay: Trypanocidal Activity at I.C.E. value 0.37 when administered subcutaneously.; summary of the method: as §4
Mus musculus [20] = assay: Trypanocidal Activity at I.C.E. value 0.57 when administered perorally.
Mus musculus [21] = assay: Trypanocidal Activity at I.C.E. value 0.35 when administered perorally.
Mus musculus [22] = assay: Trypanocidal Activity at I.C.E. value 0.45 when administered subcutaneously.; summary of the method: as §4
Mus musculus [23] = assay: Trypanocidal Activity at I.C.E. value 0.58 when administered subcutaneously.; summary of the method: as §1
Mus musculus [24] = assay: Trypanocidal Activity at I.C.E. value 0.69 when administered subcutaneously.; summary of the method: as §1
Mus musculus [25] = assay: Trypanocidal Activity at I.C.E. value 0.21 when administered subcutaneously.
Mus musculus [26] = assay: Trypanocidal Activity at I.C.E. value 0.18 when administered subcutaneously.
Mus musculus [27] = assay: Trypanocidal Activity at I.C.E. value 0.53 when administered perorally.
Mus musculus [28] = assay: Trypanocidal Activity at I.C.E. value 0.71 when administered subcutaneously.; summary of the method: as §1
Mus musculus [29] = assay: Trypanocidal Activity at I.C.E. value 0.48 when administered subcutaneously.; summary of the method: as §4
Mus musculus [30] = assay: Trypanocidal Activity at I.C.E. value 0.26 when administered subcutaneously.; summary of the method: as §4

Br.CCNC(=N)N/N=C/c1ccc(-c2cn3ccccc3[n+]2C)cc1.[Br-]
CD50 (Mus musculus [1]): 0.1 mg/kg
IC50 [2]: 0.4 µg/mL
IC50 [3]: 0.5 µg/mL

Br.Cc1ccc2n(c1)cc(COc1ccc(/C=N/NC(=N)NO)cc1)[n+]2C.[Br-]
CD50 (Mus musculus [4]): 0.2 mg/kg

Br.CC/N=C(\NCC)N/N=C/c1ccc(OCc2n(C)c3ccccc3[n+]2C)cc1.[Br-]
CD50 (Mus musculus [5]): 6.6 mg/kg
CD50 (Mus musculus [6]): 212 mg/kg

Br.Cc1ccn2cc(-c3ccc(/C=N/NC(=N)NN4CCOCC4)cc3)[n+](C)c2c1.[Br-]
CD50 (Mus musculus [7]): 0.8 mg/kg

Br.C[n+]1c(-c2ccc(/C=N/NC(=N)N3CCOCC3)cc2)cn2ccccc21.[Br-]
CD50 (Mus musculus [8]): 0.4 mg/kg

C[n+]1c(-c2ccc(/C=N/Nc3nc(N)nc(N)n3)cc2)cn2ccccc21.Cc1ccc(S(=O)(=O)[O-])cc1
CD50 (Mus musculus [9]): 6.6 mg/kg

Br.Cc1ccc2n(c1)cc(COc1ccc(/C=N/NC3=NCCN3)cc1)[n+]2C.[Br-]
CD50 (Mus musculus [10]): 0.8 mg/kg

Cc1ccc(S(=O)(=O)O)cc1.Cc1ccc(S(=O)(=O)[O-])cc1.Cn1cc[n+](C)c1/C=C/c1ccc(/C=N/NC(=N)N2CCCC2)cc1
CD50 (Mus musculus [11]): 0.03 mg/kg

CCNC(=N)N/N=C/c1ccc(OCc2n(C)cc[n+]2C)cc1.Cc1ccc(S(=O)(=O)O)cc1.Cc1ccc(S(=O)(=O)[O-])cc1
CD50 (Mus musculus [12]): 6.6 mg/kg

Br.Cc1ccc2n(c1)cc(-c1ccc(/C=N/NC(=N)N(C)C)cc1)[n+]2C.[Br-]
CD50 (Mus musculus [9]): 0.8 mg/kg

Br.Cn1c[n+](Cc2ccc(/C=N/NC3=NCCN3)cc2)c2ccccc21.[Br-]
IC50 [13]: 11.1 µg/mL
CD50 (Mus musculus [6]): 424 mg/kg
IC50 [14]: > 10 µg/mL
CD50 (Mus musculus [15]): 3.3 mg/kg

Br.C[n+]1cccc(COc2ccc(/C=N/NC3=NCCN3)cc2)c1.[Br-]
CD50 (Mus musculus [16]): 3.3 mg/kg
CD50 (Mus musculus [17]): 13 mg/kg

Br.C[n+]1c(COc2ccc(/C=N/NC(=N)N3CCCC3)cc2)cn2cc(C(F)(F)F)ccc21.[Br-]
CD50 (Mus musculus [18]): 26 mg/kg

Br.CCCNC(=N)N/N=C/c1ccc(-c2cn3ccc(C)cc3[n+]2C)cc1.[Br-]
IC50 [2]: 1.9 µg/mL
IC50 [3]: 4.6 µg/mL
CD50 (Mus musculus [17]): 26 mg/kg
CD50 (Mus musculus [11]): 0.2 mg/kg

Cc1ccc(S(=O)(=O)[O-])cc1.Cn1c(COc2ccc(/C=N/NC(=O)c3ccc(N)cc3)cc2)[n+](C)c2ccccc21
CD50 (Mus musculus [19]): 6.6 mg/kg

Cc1ccc(S(=O)(=O)O)cc1.Cc1ccc(S(=O)(=O)[O-])cc1.Cn1c(COc2ccc(/C=N/NC(=N)N3CCCC3)cc2)[n+](C)c2ccccc21
CD50 (Mus musculus [8]): 0.8 mg/kg
CD50 (Mus musculus [20]): 6.6 mg/kg

Br.C[n+]1cccc(COc2ccc(/C=N/NC3=NCCCN3)cc2)c1.[Br-]
CD50 (Mus musculus [21]): 53 mg/kg
IC50 [13]: 3.7 µg/mL
CD50 (Mus musculus [22]): 0.8 mg/kg
IC50 [14]: > 10 µg/mL

C[n+]1c(/C=C/c2ccc(/C=N/NC(=O)c3ccc(N)cc3)cc2)cn2ccccc21.Cc1ccc(S(=O)(=O)[O-])cc1
CD50 (Mus musculus [23]): 6.6 mg/kg

Br.Cc1ccc2n(c1)cc(COc1ccc(/C=N/NC3=NCCCN3)cc1)[n+]2C.[Br-]
CD50 (Mus musculus [24]): 0.8 mg/kg

Br.C[n+]1c(-c2ccc(/C=N/NC(=N)N)cc2)cn2c1CCCC2.[Br-]
CD50 (Mus musculus [9]): 0.4 mg/kg

C[n+]1c(-c2ccc(/C=N/NC3N=NC(=S)N3N)cc2)cn2ccsc21.[Br-] (stereo unspecified)
IC50 [13]: 2.4 µg/mL
CD50 (Mus musculus [25]): 212 mg/kg
IC50 [14]: 4.6 µg/mL

C[n+]1c(-c2ccc(/C=N/NC3N=NC(=S)N3N)cc2)cn2ccccc21.[Br-] (stereo unspecified)
CD50 (Mus musculus [26]): 53 mg/kg

Br.C/N=C(\NC)N/N=C/c1ccc(OCc2cn3ccccc3[n+]2C)cc1.[Br-]
CD50 (Mus musculus [21]): 53 mg/kg
CD50 (Mus musculus [22]): 0.8 mg/kg

C[n+]1c(-c2ccc(/C=N/Nc3nccs3)cc2)cn2ccsc21.[Br-]
CD50 (Mus musculus [7]): 26 mg/kg

C[n+]1c(/C=C/c2ccc(/C=N/NC3=NCCCN3)cc2)cn2ccccc21.[Br-]
CD50 (Mus musculus [27]): 13 mg/kg
CD50 (Mus musculus [28]): 0.4 mg/kg

Cc1ccc2n(c1)cc(-c1ccc(/C=N/Nc3ccccn3)cc1)[n+]2C.[Br-]
CD50 (Mus musculus [29]): 0.8 mg/kg

C[n+]1c(COc2ccc(/C=N/Nc3nccs3)cc2)cn2ccccc21.[Br-]
CD50 (Mus musculus [18]): 53 mg/kg

C[n+]1c(-c2ccc(/C=N/Nc3ncccn3)cc2)cn2ccccc21.[Br-]
CD50 (Mus musculus [30]): 6.6 mg/kg
